Each structure is given as a SMILES string.

From publication PMC3953455 (Molecular pharmaceutics, 2013) come the findings set out here.

Data set [1] has as its target T1, human UGT1A1 (Homo sapiens, UniProt P22309).
T1 sequence (P22309 26-533): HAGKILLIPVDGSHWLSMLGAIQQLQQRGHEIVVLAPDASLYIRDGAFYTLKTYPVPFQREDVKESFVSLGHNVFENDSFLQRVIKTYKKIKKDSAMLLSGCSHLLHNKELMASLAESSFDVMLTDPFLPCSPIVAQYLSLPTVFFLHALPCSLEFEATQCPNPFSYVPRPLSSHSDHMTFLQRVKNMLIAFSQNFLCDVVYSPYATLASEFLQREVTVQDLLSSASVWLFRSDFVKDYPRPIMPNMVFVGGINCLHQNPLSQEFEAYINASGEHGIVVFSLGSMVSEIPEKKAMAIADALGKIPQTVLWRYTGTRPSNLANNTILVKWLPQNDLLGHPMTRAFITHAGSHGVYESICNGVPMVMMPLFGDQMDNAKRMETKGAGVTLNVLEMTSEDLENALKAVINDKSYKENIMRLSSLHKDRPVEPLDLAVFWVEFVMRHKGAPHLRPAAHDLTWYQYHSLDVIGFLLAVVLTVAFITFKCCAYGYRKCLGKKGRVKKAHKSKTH
As to the kind of experiment: Mutual glucuronidation inhibition. To be noted: for Ki: mixed-type inhibition; for type of inhibition of UGT1A1-mediated glucuronidation: best fit by R2 and AIC, Lineweaver-Burk plots; for decrease of apparent Vmax of glucuronidation versus control: substrate glucuronidation in presence of increasing 3,7,4′THF, up to 5 μM; for Vmax: n=3. The data set is classed as biochemical.

Data set [2] concerns the target T1, human UGT1A1. As to the kind of experiment: Glucuronidation kinetics with expressed human UGT1A1 Supersomes. The data set is classed as in vitro ADME. In short, it runs like this:
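Recombinant human UGT1A1 Supersomes (26.5~53.0 µg protein/mL final) with MgCl2 0.88 mM, saccharolactone 4.4 mM, alamethicin 0.022 mg/mL and UDPGA 3.5 mM (added last) in 50 mM potassium phosphate, pH 7.4. Test compound at 0–10 µM final. Incubated 37°C for 15~120 min, then stopped with acetonitrile/acetic acid. Glucuronide quantified by UPLC in triplicate. Rates were fitted to Michaelis-Menten, substrate-inhibition or Hill equations with 1/y weighting.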

Where [3] appears, read: Ki (inhibition of 3,7,4′THF-3-O-G formation), substrate 3,7,4′THF, 3-O-glucuronidation.
[4] abbreviates: Ki (inhibition of 3,7,4′THF-7-O-G formation), substrate 3,7,4′THF, 7-O-glucuronidation.
[5] abbreviates: glucuronide formation in presence of 3,7,4′THF 0.313 μM.
Setting [6] is: glucuronide formation in presence of 3,7,4′THF 0.625 μM.
Setting [7] is: glucuronide formation in presence of 3,7,4′THF 1.25 μM.
The mark [8] stands for this setting: glucuronide formation in presence of 3,7,4′THF 5 μM.
Setting [9] is: glucuronide formation, 3,7,4′THF 0 μM (absence of inhibitor).

As for `O=c1c(O)c(-c2ccc(O)cc2)oc2cc(O)ccc12` [3,7,4′THF, 3,7,4′-trihydroxyflavone], the Ki – broadly, a dissociation constant, usually derived from enzyme kinetics or from competition with a known ligand – at human UGT1A1 [1] (Ki (inhibition of glucuronidation of 3HF), substrate 3HF) is 0.51 ± 0.15 µM; on human UGT1A1 [1] (Ki (inhibition of glucuronidation of 7HF), substrate 7HF), 1.29 ± 0.33 µM. Moreover, the “type of inhibition of UGT1A1-mediated glucuronidation” value at human UGT1A1 [1] was “mixed-type inhibition”. The “Ki of substrate inhibition” value on human UGT1A1 [2] (substrate inhibition pattern of 3,7,4′THF in the absence of three MHFs) is listed as “approximately 1 μM”.
Turning to `O=C(O)[C@H]1O[C@@H](Oc2ccc(-c3oc4cc(O)ccc4c(=O)c3O)cc2)[C@H](O)[C@@H](O)[C@@H]1O` [3,7,4′THF-4′-O-G, 3,7,4′THF-4′-O-glucuronide], the “detection of glucuronide in UGT1A1 reaction mixtures” value on human UGT1A1 [2] (3,7,4′THF incubated with human UGT1A1) is given as “not detected”.
On to `O=c1c(O)c(-c2ccccc2)oc2ccccc12` [3HF, 3-Hydroxyflavone], for which the Ki on human UGT1A1 [1] (setting [3]) worked out at 4.14 ± 1.24 µM. Further, the affinity at human UGT1A1 [1] (setting [4]) corresponds to a Ki of 9.04 ± 2.72 µM. For the same compound, on human UGT1A1 [1], the “type of inhibition of UGT1A1-mediated glucuronidation” value is “mixed-type inhibitors” and the “decrease of apparent Vmax of glucuronidation versus control” value (“decrease” below) is ≤ 4.6 times.
In the case of `O=C(O)[C@H]1O[C@@H](Oc2c(-c3ccccc3)oc3ccccc3c2=O)[C@H](O)[C@@H](O)[C@@H]1O` [3HF-O-G, 3HF-O-glucuronide], the Vmax (as a rule, the top rate of the reaction or transport when substrate is in excess) on human UGT1A1 [1] (setting [5]) turned out to be 1.63 ± 0.07 nmol/mg/min; on human UGT1A1 [1] (setting [6]), 1.67 ± 0.03 nmol/mg/min; at human UGT1A1 [1] (setting [7]), 2.05 ± 0.13 nmol/mg/min; on human UGT1A1 [1] (setting [8]), 0.44 ± 0.16 nmol/mg/min; at human UGT1A1 [1] (setting [9]), 2.00 ± 0.05 nmol/mg/min.
In turn, `O=c1cc(-c2ccc(O)cc2)oc2ccccc12` [4′HF, 4′-hydroxyflavone] had an inhibitory constant (Ki) on human UGT1A1 [1] (setting [3]) of 3.66 ± 0.77 µM. This compound had a Ki on human UGT1A1 [1] (setting [4]) of 6.22 ± 1.74 µM. For the same compound, on human UGT1A1 [1], the “type of inhibition of UGT1A1-mediated glucuronidation” value is given as “mixed-type inhibitors” and the “decrease” value is given as ≤ 5.0 times.
`O=C(O)[C@H]1O[C@@H](Oc2ccc(-c3cc(=O)c4ccccc4o3)cc2)[C@H](O)[C@@H](O)[C@@H]1O` [4′HF-O-G, 4′HF-O-glucuronide]: the Vmax at human UGT1A1 [1] (setting [5]) worked out at 0.63 ± 0.02 nmol/mg/min; at human UGT1A1 [1] (setting [6]), 0.61 ± 0.02 nmol/mg/min; on human UGT1A1 [1] (setting [7]) it was 0.58 ± 0.01 nmol/mg/min; on human UGT1A1 [1] (setting [8]), 0.14 ± 0.01 nmol/mg/min; on human UGT1A1 [1] (setting [9]) it was 0.68 ± 0.02 nmol/mg/min.
In the case of `O=c1cc(-c2ccccc2)oc2cc(O)ccc12` [7HF, 7-hydroxyflavone], the affinity on human UGT1A1 [1] (setting [3]), expressed as Ki, was 1.77 ± 0.72 µM. Further, at human UGT1A1 [1] (setting [4]), the Ki amounted to 4.33 ± 1.6 µM. Moreover, at human UGT1A1 [1], the “type of inhibition of UGT1A1-mediated glucuronidation” value is listed as “mixed-type inhibitors” and the “decrease” value is ≤ 2.4 times.
Take `O=C(O)[C@H]1O[C@@H](Oc2ccc3c(=O)cc(-c4ccccc4)oc3c2)[C@H](O)[C@@H](O)[C@@H]1O` [7HF-O-G, 7HF-O-glucuronide]: the Vmax on human UGT1A1 [1] (setting [5]) amounted to 1.27 ± 0.03 nmol/mg/min; on human UGT1A1 [1] (setting [6]), 1.16 ± 0.03 nmol/mg/min; at human UGT1A1 [1] (setting [7]), 0.99 ± 0.07 nmol/mg/min; at human UGT1A1 [1] (setting [8]), 0.59 ± 0.07 nmol/mg/min; on human UGT1A1 [1] (setting [9]) it was 1.40 ± 0.05 nmol/mg/min.
